Measured values collected from several papers.
Target: Activin receptor type-2B (ACVR2B, Homo sapiens, UniProt Q13705)

Compound	effect on	technique	concentration	remaining binding [%]
Cc1cnn2ncc(-c3ccnc(N(C)C)n3)c2c1	binding	competition with immobilised ligand	1 µM	100
O=c1nc(-c2ccccn2)sc2ccccc12	binding	competition with immobilised ligand	1 µM	100
O=C(Nc1c[nH]nc1C(=O)NC1CCNCC1)c1cc(F)cc(F)c1	binding	competition with immobilised ligand	1 µM	100
COc1ncc2cc3ccccc3nc2c1C#N	binding	competition with immobilised ligand	5 µM	90
CN(C)CC#Cc1ccc(OCCCc2sc(N3CCc4cccc(C(=O)Nc5nc6ccccc6s5)c4C3)nc2C(=O)O)c(F)c1	cell-free assay	competition with immobilised ligand	1 µM	100
N[C@H]1CCN(c2nccc(-c3cnn4ncccc34)n2)C1	binding	competition with immobilised ligand	1 µM	93
CC1=C(C#N)C(c2ccc3c(c2)c(NC(=O)c2ccccc2C)nn3C)C(C#N)=C(C)N1	binding	competition with immobilised ligand	1 µM	100
F[C@@H]1CCN(c2nccc(-c3cnn4ncccc34)n2)C1	binding	–	1 µM	100
O=C(NCCCN1CCOCC1)c1ccc(Nc2ncc(Cl)c(-c3ccc(Cl)s3)n2)cc1	binding	competition with immobilised ligand	1 µM	81
CN(C)c1ncc(F)c(-c2cnn3ncccc23)n1	binding	competition with immobilised ligand	1 µM	95
Nc1ncc2c(n1)-c1c([nH]c3ccc(C#CC4CC4)cc13)CCCC2	binding	competition with immobilised ligand	1 µM	89
O=C(c1ccc(Nc2nccc(-c3cc4ccccc4s3)n2)cc1)N1CCC(N2CCCC2)CC1	binding	competition with immobilised ligand	1 µM	88
CN(c1nccc(-c2cnn3ncccc23)n1)C1CC1	binding	–	1 µM	100
COc1cnc(Nc2cccc(S(N)(=O)=O)c2)nc1N1CCN(c2ccccc2)C(=O)C1	binding	competition with immobilised ligand	1 µM	100
O=C1CCc2cc(Nc3cc(OC4CCOCC4)c([N+](=O)[O-])cc3Cl)ccc2N1	cell-free assay	competition with immobilised ligand	1 µM	89
FC(F)(F)Oc1cccc(-c2cnc3ccc(-c4ccncc4)nn23)c1	cell-free assay	competition with immobilised ligand	5 µM	46
Cc1cc(C)c(-n2ccn3nc(-c4cccnc4)cc23)cc1NC(=O)c1cc(C#N)cc(S(F)(F)(F)(F)F)c1	binding	competition with immobilised ligand	0.1 µM	88.7
c1cnn2ncc(-c3ccnc(N4CCC45COC5)n3)c2c1	binding	–	1 µM	90
Cc1nc(C2CCN(C(=O)c3ccc(OC(F)(F)F)cc3N)CC2)c2ncc(N3CCN(C)CC3)cc2n1	cell-free assay	competition with immobilised ligand	1 µM	100
O=C(NCCCN1CCOCC1)c1ccc(Nc2nccc(-c3cc4ccccc4s3)n2)cc1	binding	competition with immobilised ligand	1 µM	89
